Results: ChEMBL document CHEMBL1134251, “Quinazolines as cyclin dependent kinase inhibitors” (Bioorg Med Chem Lett, 2001)

Tests used:
[1] = target: Cyclin-dependent kinase 4/cyclin D1 (Homo sapiens, UniProt P11802); experiment: In vitro inhibitory activity against human cyclin dependent kinase (CDK4/D1); type: protein-complex assay
[2] = target: Cyclin-dependent kinase 2/cyclin E (Homo sapiens, UniProt P24941); experiment: In vitro inhibitory activity against human cyclin dependent kinase (CDK2/E); type: protein-complex assay
AG1523 = experiment: Inhibition of SRB AG1523 cancer cell proliferation; type: functional, cell-based; details: Homo sapiens, in the assay text read “normal human fibroblast cell” for “cancer cell”
Outline: (§1)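 Growth-inhibition assay in HCT 116 cancer cells, with IC50 as the read-out. AG1523 cells are normal human fibroblasts and were run under the same assay conditions as HCT 116.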

[3] = target: Cyclin-dependent kinase 2/cyclin A (Homo sapiens, UniProt P24941); experiment: Inhibition of human cyclin dependent kinase 2 (CDK2/A); type: protein-complex assay
[4] = Inhibition of human cyclin dependent kinase 6 (CDK6/D2)
[5] = target: T1, Cyclin-dependent kinase 1/cyclin B (Homo sapiens, UniProt P06493); experiment: Inhibition of human cyclin dependent kinase 1 (CDK1/B); type: protein-complex assay
HCT-116 = experiment: Inhibition SRB HCT 116 cancer cell proliferation; type: functional, cell-based; details: Homo sapiens; outline: as §1
[6] = target: T1, Cyclin-dependent kinase 1/cyclin B; experiment: Inhibition of human cyclin dependent kinase 1 (CDC2/B); type: protein-complex assay
[7] = target: Cyclin-dependent kinase 4/cyclin D1 (Homo sapiens) (UniProt P11802+P24385); experiment: Inhibition of human cyclin dependent kinase 4 (CDK4/D1) at 50 uM; type: protein-complex assay; set-up: scale not given: the % may be the effect or the level left

Cyclin-dependent kinase 4/cyclin D1, sequence (P11802 whole entry): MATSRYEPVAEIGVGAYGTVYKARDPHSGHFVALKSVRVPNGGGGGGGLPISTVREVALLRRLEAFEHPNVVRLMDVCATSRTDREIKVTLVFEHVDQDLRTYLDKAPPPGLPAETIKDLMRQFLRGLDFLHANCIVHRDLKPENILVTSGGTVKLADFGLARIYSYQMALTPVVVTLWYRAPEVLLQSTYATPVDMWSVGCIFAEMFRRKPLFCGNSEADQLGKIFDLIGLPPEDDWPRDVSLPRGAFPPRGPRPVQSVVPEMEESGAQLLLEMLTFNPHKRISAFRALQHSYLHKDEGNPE
Cyclin-dependent kinase 4/cyclin D1, sequence (P24385 whole entry, further chain): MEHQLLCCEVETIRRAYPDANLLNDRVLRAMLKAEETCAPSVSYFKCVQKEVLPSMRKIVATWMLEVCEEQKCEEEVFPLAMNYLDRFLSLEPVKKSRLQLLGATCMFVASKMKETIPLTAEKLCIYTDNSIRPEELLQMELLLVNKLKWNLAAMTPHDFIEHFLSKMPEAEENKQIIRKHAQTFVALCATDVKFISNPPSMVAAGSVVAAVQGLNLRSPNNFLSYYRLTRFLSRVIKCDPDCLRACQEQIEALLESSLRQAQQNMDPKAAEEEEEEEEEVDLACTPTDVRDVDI

SMILES	IC50 [1] [µM]	IC50 [2] [µM]	further results
CC(C)(CO)Nc1nc(C(F)(F)F)nc2ccccc12	15	2.3	–
CC(Nc1nc(C(F)(F)F)nc2ccccc12)c1ccccc1 (stereo not drawn)	59	6.8	–
CC(C)(C)Nc1nc(C(F)(F)F)nc2ccc(C(F)(F)F)cc12	> 37	0.79	IC50 (AG1523): > 59 µM; IC50 [3]: 2.05 µM; IC50 [4]: 56 µM; IC50 [5]: > 0.74 µM; IC50 (HCT-116): 18.6 µM
CC(C)(C)Nc1nc(C(F)(F)F)nc2ccc(-c3ccc(O)cc3)cc12	11	0.7	–
CC(C)(C)Nc1ncnc2ccccc12	> 248	> 50	–
Fc1cc(F)cc(CNc2nc(C(F)(F)F)nc3ccccc23)c1	> 19	8.9	–
CC(C)(C)Nc1nc(C(F)(F)F)nc2ccc(-c3ccc(-c4cccnc4)cc3)cc12	8.3	1.2	–
CC(C)(C)Nc1nc(C(Cl)(Cl)Cl)nc2ccccc12	11.9	6.1	IC50 [3]: 25.8 µM; IC50 [6]: 23 µM; IC50 (HCT-116): 25 µM
CC(C)(Nc1nc(C(F)(F)F)nc2ccccc12)c1ccccc1	> 151	14	–
CC(C)(C)Nc1nc(C(F)(F)C(F)(F)F)nc2ccccc12	> 20	11.9	–
CC(C)(C)Nc1nc(C(F)(F)F)nc2ccc(-c3ccsc3)cc12	3.55	0.545	IC50 (AG1523): > 28 µM; IC50 (HCT-116): 18.4 µM
COc1ccc(-c2ccc3nc(C(F)(F)F)nc(NC(C)(C)C)c3c2)cc1	> 27	10	–
OCC1CCCN1c1nc(C(F)(F)F)nc2ccccc12 (stereo not drawn)	63	14.8	–
CC(Nc1nc(C(F)(F)F)nc2ccccc12)c1ccc(F)cc1 (stereo not drawn)	–	16.5	Activity [7]: 35%
CCCC(C)Nc1nc(C(F)(F)F)nc2ccccc12 (stereo not drawn)	119	245	–
CC(C)(C)Nc1nc(C(F)(F)F)nc2ccc(NC=O)cc12	14	0.925	IC50 (HCT-116): 5.72 µM
CC(C)(C)Nc1nc(C(F)(F)F)nc2ccccc12	14.3	1.5	IC50 (AG1523): > 74 µM; IC50 (HCT-116): 20.6 µM
CC(C)(C)Nc1nc(C(F)(F)F)nc2ccc(-c3cccc(N)c3)cc12	> 2.1	–	–
CC(C)(C)Nc1nc(C(N)=O)nc2ccccc12	> 490	164	–
C[C@@H](Nc1nc(C(F)(F)F)nc2ccccc12)c1ccccc1	39	3.2	–
CC(C)(C)Nc1nc(C(F)(F)F)nc2ccc(-c3ccc(N)cc3)cc12	> 1.1	1.1	–

SMILES	IC50 [1] [µM]	IC50 [2] [µM]	further results
CC(C)(C)Nc1nc(C(F)(F)F)nc2ccc(O)cc12	18	1.15	IC50 (AG1523): > 18 µM; IC50 (HCT-116): 7.3 µM
CC(C)(C)Nc1nc(C(=O)O)nc2ccccc12	> 408	> 815	–
CC(C)(C)Nc1nc(Nc2ccccc2)nc2ccccc12	> 171	> 34	–
C#CC(C)(C)Nc1nc(C(Cl)(Cl)Cl)nc2ccccc12	24	13.5	IC50 [5]: 35 µM; IC50 (HCT-116): 15 µM
CC(C)S(=O)(=O)Nc1nc(C(F)(F)F)nc2ccccc12	> 157	> 31	–
COc1ccccc1-c1ccc2nc(C(F)(F)F)nc(NC(C)(C)C)c2c1	> 2.7	1	–
C[C@H](Nc1nc(C(F)(F)F)nc2ccccc12)c1ccccc1	–	31	Activity [7]: 40%
CC(C)(C)Nc1nc(C(F)(F)F)nc2ccc(-c3ccc(Cl)cc3)cc12	> 26	2.6	–
OC1CCCN(c2nc(C(F)(F)F)nc3ccccc23)C1 (stereo not drawn)	> 84	32.4	–
CC(C)(C)Nc1nc(C(F)(F)F)nc2ccc(-c3ccco3)cc12	> 3	1.2	–
CCC(C)(C)Nc1nc(C(F)(F)F)nc2ccccc12	16.8	1.4	–
CC(C)(C)Nc1nc(C(F)(F)F)nc2ccc(-c3cccs3)cc12	6.4	1.18	–
Fc1cccc(CNc2nc(C(F)(F)F)nc3ccccc23)c1	> 39	15.6	–
CC(C)(C)Nc1nc(C(F)(F)F)nc2ccc(-c3ccc(Cl)cc3Cl)cc12	> 2.4	> 12	–
CC(C)(C)Nc1nc(C(F)(F)F)nc2ccc(-c3ccccc3)cc12	7.7	1.8	–
CC(C)(C)Nc1nc(C(F)(F)F)nc2ccc(-c3cccnc3)cc12	8.3	–	–
CC(C)(C)Nc1nc(C(F)(F)F)nc2ccc(-c3cccc(O)c3)cc12	12	1	–
CCOC(=O)c1nc(NC(C)(C)C)c2ccccc2n1	168	> 5.8	–
COc1cccc(-c2ccc3nc(C(F)(F)F)nc(NC(C)(C)C)c3c2)c1	> 6.7	3.3	–
CC(C)(C)Nc1nc(C(F)(F)F)nc2ccc(-c3cccc(C(N)=O)c3)cc12	> 2.5	1.3	–
CC(C)(C)Nc1nc(-c2ccccc2)nc2ccccc12	> 361	–	–
